From PMC12521504 (Communications Biology, 2025) come the findings set out here.

Read-outs that look alike come from different tables or passages of the source.

For test [1], the target named is T1, mouse ACE (mACE) (Mus musculus, UniProt P09470).
T1 sequence (P09470 35-1312): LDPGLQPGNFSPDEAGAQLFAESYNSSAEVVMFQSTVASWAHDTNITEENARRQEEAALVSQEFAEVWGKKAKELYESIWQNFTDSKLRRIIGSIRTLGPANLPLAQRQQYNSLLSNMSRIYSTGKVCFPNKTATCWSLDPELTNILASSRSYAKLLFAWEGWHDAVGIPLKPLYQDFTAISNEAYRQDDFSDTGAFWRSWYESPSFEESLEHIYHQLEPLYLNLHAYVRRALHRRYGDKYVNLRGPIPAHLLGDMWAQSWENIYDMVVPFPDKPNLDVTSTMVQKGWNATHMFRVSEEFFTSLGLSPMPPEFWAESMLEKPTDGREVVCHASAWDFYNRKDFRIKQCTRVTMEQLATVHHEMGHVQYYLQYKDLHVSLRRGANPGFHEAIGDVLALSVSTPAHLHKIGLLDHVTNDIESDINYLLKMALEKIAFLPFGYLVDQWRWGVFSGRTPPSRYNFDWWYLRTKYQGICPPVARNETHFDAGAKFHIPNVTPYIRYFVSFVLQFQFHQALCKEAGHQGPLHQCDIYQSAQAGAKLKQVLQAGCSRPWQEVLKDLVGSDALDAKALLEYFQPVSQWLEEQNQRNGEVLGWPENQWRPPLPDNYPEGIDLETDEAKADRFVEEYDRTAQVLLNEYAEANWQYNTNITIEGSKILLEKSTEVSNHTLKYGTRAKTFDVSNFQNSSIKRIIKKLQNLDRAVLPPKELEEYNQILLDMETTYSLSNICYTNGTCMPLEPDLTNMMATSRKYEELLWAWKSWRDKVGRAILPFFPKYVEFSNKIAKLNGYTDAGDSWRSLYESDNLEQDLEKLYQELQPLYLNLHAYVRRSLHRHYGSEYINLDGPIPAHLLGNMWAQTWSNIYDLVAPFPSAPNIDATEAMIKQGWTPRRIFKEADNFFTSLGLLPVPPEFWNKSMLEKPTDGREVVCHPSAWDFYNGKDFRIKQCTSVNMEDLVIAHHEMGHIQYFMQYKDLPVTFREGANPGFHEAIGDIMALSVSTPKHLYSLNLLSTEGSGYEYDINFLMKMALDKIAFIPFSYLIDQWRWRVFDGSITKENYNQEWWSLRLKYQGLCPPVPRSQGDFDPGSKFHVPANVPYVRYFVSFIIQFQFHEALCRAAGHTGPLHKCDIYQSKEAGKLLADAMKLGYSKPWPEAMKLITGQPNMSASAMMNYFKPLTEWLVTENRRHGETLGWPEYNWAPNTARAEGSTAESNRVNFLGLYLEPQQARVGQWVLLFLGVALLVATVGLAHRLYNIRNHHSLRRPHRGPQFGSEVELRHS
Put plainly: Fluorescence-based ACE enzymatic assay with Mca-[…]. It counts as biochemical.

Test [2] relates to male ICR-CD1 mice. In words: Tail-flick assay. It counts as in vivo, mouse. To be noted: for %MPE (group mean): 15 min. In short, it runs like this:
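Radiant-heat tail-flick in 8-week male ICR-CD1 mice (n = 6–15/group). Beam was calibrated to a 2–4 s baseline, tail tip placed 20–30 mm from the source, cut-off 10 s. Compound was given i.c.v. under isoflurane at 100 µg/mouse (also 75 µg/mouse), alone or with MERF (50 µg/mouse). […] Results are %MPE relative to pre-treatment baseline.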

The next test concerns the target T2, N-domain of mACE (Mus musculus, UniProt P09470).
T2 sequence (P09470 35-1312): T1 sequence (P09470 35-1312)
In words: ACE N-domain specific enzymatic assay with Abz-SDK. In kind it is biochemical.

A further test has as its target T3, C-domain of mACE (Mus musculus, UniProt P09470).
T3 sequence (P09470 35-1312): T1 sequence (P09470 35-1312)
Put plainly: ACE C-domain specific enzymatic assay with Abz-LFK. It counts as biochemical.

Test [3] concerns male ICR-CD1 mice. In words: Acetic acid induced writhing test. It counts as in vivo, mouse. To be noted: for effect of naloxone on analgesia of systemic (i.p.) compound: naloxone 5 mg/kg s.c. For orientation: An intraperitoneal irritant provokes the stretching counted in writhing tests.
Test [4] concerns male ICR-CD1 mice. In words: Formalin induced paw licking/lifting test. It counts as in vivo, mouse. To be noted: 2% formalin.
Test [5] concerns male ICR-CD1 mice. Put plainly: Hot plate assay. It counts as in vivo, mouse. To be noted: 15 min. In short, it runs like this:
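Male ICR-CD1 mice, 8 weeks old (n = 6–15/group), received compound i.c.v. (10 µl, 100 µg/mouse) under isoflurane, alone or with MERF (50 µg/mouse). Mice were placed on a glass platform preheated to 55 °C. Latency to shake, lick or lift the hind paw, or to jump, was timed at set points, with a 60 s cut-off. Results are %MPE = (Test−Baseline)/(60−Baseline) × 100.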

For test [6], the system named is extracellular MERF, Met-enkephalin and Leu-enkephalin levels. It counts as cell-based, mouse. To be noted: thiorphan 10 μM, raloxifene 500 μM.
For test [7], the target named is T1, mouse ACE (mACE). In words: Secondary LC-MS/MS ACE inhibition assay. In kind it is biochemical.
Setting [8] is: 100 µg/animal i.c.v., 1% acetic acid i.p., 30 min.
The mark [9] stands for this setting: 100 µg/animal i.c.v. + naloxone 5 mg/kg s.c.
Setting [10] is: 100 µg/animal i.c.v., late phase.
The mark [11] stands for this setting: compound 100 μg/mouse + MERF i.c.v.
Where [12] appears, read: compound 100 μg/mouse i.c.v. alone.
Setting [13] is: compound 100 μg/mouse + MERF 50 μg/mouse i.c.v.

As for `O=C(O)c1nn(Cc2ccc(Cl)cc2Cl)c2ccccc12` [Lonidamine, lonidamine], on mouse ACE (mACE) [1], the “confirmation of HTS findings in dose-response studies” value was “did not confirm the HTS findings”.

In the case of `C=CCN1CC[C@]23c4c5ccc(O)c4O[C@H]2C(=O)CC[C@@]3(O)[C@H]1C5` [Naloxone, naloxone], the “analgesia of naloxone itself” value in the test with male ICR-CD1 mice [2] (5 mg/kg s.c.) is recorded as “unable to induce analgesia”.

Broadly, the IC50 is the concentration needed to halve the response being measured. A word on the Ki: it is the equilibrium dissociation constant of an inhibitor or competing ligand from its target. In the case of `O=C(c1ccc(OCCN2CCCCC2)cc1)c1c(-c2ccc(O)cc2)sc2cc(O)ccc12` [Raloxifene, raloxifene], the half-inhibitory concentration (IC50) at mouse ACE (mACE) [1] worked out at 102 ± 13.2 µM; on N-domain of mACE (read-out: IC50 N-domain, 40 µM Abz-SDK(Dnp)P-OH, 35 nM mACE), 320 µM; at C-domain of mACE, 140 µM. The Ki on N-domain of mACE worked out at 180 µM; on C-domain of mACE, 30 µM. Further, the “writhings (group mean)” value in the test with male ICR-CD1 mice [3] (100 µg/animal i.c.v. + naloxone 5 mg/kg s.c., 1% acetic acid) turned out to be 78.75; with male ICR-CD1 mice [3] (setting [8]), 51.8. Further, in the test on male ICR-CD1 mice [3], the “effect of naloxone on analgesia of systemic (i.p.) compound” value is recorded as “naloxone failed to reverse the analgesic effect”. Also, the “paw licking/lifting duration, Phase I” value with male ICR-CD1 mice [4] (setting [9]) is recorded as 69.75 s; in the test with male ICR-CD1 mice [4] (100 µg/animal i.c.v., 0–5 min), 10 s. For the same compound, the “paw licking/lifting duration, Phase II” value turned out to be 9.25 s in the test on male ICR-CD1 mice [4] (setting [9]) and 2 s in the test on male ICR-CD1 mice [4] (setting [10]). The “%MPE (group mean)” value in the test on male ICR-CD1 mice [5] (setting [11]) came out at 25.89%; with male ICR-CD1 mice [5] (setting [12]), 5.52%; in the test with male ICR-CD1 mice [2] (setting [13]) it was 34.28%; with male ICR-CD1 mice [2] (setting [12]) it was 13.33%.

Take Met-enkephalin-Arg-Phe [MERF]: the “%MPE (group mean)” value in the test on male ICR-CD1 mice [2] (MERF 50 μg/mouse i.c.v. alone) is 6.27%.

Consider `Cl.O=C(O)C1CCCN(CCC=C(c2ccccc2)c2ccccc2)C1` (stereo not shown) [SKF 89976A hydrochloride], for which, on mouse ACE (mACE) [1], the “confirmation of HTS findings in dose-response studies” value is “did not confirm the HTS findings”.

In the case of `O=C(O)CNC(=O)C(CS)Cc1ccccc1` (stereo not shown) [Thiorphan, thiorphan], the IC50 was determined as 2.36 ± 0.42 µM against mouse ACE (mACE) [1], 1.3 ± 0.08 µM against N-domain of mACE, 0.77 ± 0.046 µM on C-domain of mACE and 3.51 ± 0.37 µM at mouse ACE (mACE) [7]. Further, the results for the Ki at N-domain of mACE and on C-domain of mACE were 0.71 ± 0.045 µM and 0.17 ± 0.01 µM, respectively. Further, the “effect on Met- and Leu-enkephalin levels” value in test [6] is “affected the levels of Met- and Leu-enkephalins”. Further, the C/N selectivity factor at C-domain of mACE (N-domain versus C-domain) is recorded as 4.2. The “%MPE (group mean)” value in the test with male ICR-CD1 mice [5] (setting [11]) is 36.48%; in the test with male ICR-CD1 mice [5] (setting [12]), 13.83%; in the test on male ICR-CD1 mice [2] (setting [13]), 40.32%; in the test on male ICR-CD1 mice [2] (setting [12]), 22.45%.

Take `C[C@H](CS)C(=O)N1CCC[C@H]1C(=O)O` [Captopril, captopril]: the “writhings (group mean)” value amounted to 48 with male ICR-CD1 mice [3] (setting [8]) and 57.66 with male ICR-CD1 mice [3] (50 mg/kg i.p., 1% acetic acid). For the same compound, the “effect of naloxone on analgesia of systemic (i.p.) compound” value in the test on male ICR-CD1 mice [3] is given as “reversed by systemic naloxone”. Further, the “paw licking/lifting duration, Phase I” value in the test with male ICR-CD1 mice [4] (setting [9]) stood at 73.5 s; with male ICR-CD1 mice [4] (100 µg/animal i.c.v., 0–5 min), 16.5 s. Further, the “paw licking/lifting duration, Phase II” value is recorded as 16.25 s in the test with male ICR-CD1 mice [4] (setting [9]) and 15 s in the test on male ICR-CD1 mice [4] (setting [10]). Besides, the “%MPE (group mean)” value in the test on male ICR-CD1 mice [5] (setting [11]) was found to be 51.30%; in the test with male ICR-CD1 mice [5] (setting [12]), 10.32%; in the test with male ICR-CD1 mice [2] (setting [13]) it was 68.31%; with male ICR-CD1 mice [2] (setting [12]), 21.68%.
